From ChEMBL document CHEMBL1765068, “Role of the side chain stereochemistry in the α-glucosidase inhibitory activity of kotalanol, a potent natural α-glucosidase inhibitor” (Bioorg Med Chem, 2011) come the findings set out here.

Structures are written as SMILES. pIC50: −log10 of the molar value. Bounds are passed on as bounds.

Experiment [1] can be described thus: Inhibition of rat small intestinal maltase after 30 mins.
Experiment [2] concerns the target T1, Sucrase-isomaltase, intestinal (Rattus norvegicus, UniProt P23739). The experiment can be described thus: Inhibition of rat small intestinal sucrase after 30 mins. In short, it runs like this:
(§1)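 Enzyme source was rat small-intestinal brush-border membrane vesicles suspended in 0.1 M maleate buffer, pH 6.0. Substrate solutions were maltose 74 mM (maltase), sucrose 74 mM (sucrase) and isomaltose 7.4 mM (isomaltase). Glucose was measured by glucose oxidase. IC50 was read graphically from % inhibition versus log concentration.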

Experiment [3] has as its target T1, Sucrase-isomaltase, intestinal. The experiment can be described thus: Inhibition of rat small intestinal isomaltase after 30 mins. A digest of the protocol: as §1
Experiment [4] deals with Sucrase-isomaltase, intestinal (Rattus norvegicus) (UniProt P23739). The conditions noted are these: 100 ug/ml.
In experiment [5] the target is Lysosomal alpha-glucosidase (Rattus norvegicus) (UniProt Q6P7A9). Particulars: 100 ug/ml.
Lysosomal alpha-glucosidase (Rattus norvegicus), sequence (Q6P7A9 whole entry): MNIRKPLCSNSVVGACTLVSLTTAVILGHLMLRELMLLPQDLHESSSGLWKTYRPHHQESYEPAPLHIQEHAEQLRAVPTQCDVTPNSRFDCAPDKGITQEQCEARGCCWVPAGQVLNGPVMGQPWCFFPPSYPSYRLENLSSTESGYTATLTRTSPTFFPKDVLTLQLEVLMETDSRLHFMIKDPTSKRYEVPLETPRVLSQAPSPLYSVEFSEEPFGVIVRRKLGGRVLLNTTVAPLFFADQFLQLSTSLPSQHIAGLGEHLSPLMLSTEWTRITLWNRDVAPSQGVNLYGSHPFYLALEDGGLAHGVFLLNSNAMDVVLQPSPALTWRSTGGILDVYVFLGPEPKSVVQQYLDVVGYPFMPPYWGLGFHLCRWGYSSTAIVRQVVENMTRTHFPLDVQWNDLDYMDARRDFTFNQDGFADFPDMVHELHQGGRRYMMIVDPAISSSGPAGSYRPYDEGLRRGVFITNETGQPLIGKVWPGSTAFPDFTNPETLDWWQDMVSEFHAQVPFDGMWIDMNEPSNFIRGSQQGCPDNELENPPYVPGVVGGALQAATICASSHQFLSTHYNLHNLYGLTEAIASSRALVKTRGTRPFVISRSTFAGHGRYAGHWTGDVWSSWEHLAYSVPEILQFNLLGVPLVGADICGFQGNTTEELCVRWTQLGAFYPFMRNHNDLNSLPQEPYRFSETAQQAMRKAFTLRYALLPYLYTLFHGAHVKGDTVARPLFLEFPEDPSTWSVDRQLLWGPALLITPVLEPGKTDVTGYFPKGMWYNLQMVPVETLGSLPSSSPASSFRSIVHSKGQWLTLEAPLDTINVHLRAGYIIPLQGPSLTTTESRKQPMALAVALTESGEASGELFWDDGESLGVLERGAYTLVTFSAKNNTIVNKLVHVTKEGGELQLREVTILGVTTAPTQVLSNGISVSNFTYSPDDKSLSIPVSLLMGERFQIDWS

T1 sequence (P23739 1-1013 limits assumed): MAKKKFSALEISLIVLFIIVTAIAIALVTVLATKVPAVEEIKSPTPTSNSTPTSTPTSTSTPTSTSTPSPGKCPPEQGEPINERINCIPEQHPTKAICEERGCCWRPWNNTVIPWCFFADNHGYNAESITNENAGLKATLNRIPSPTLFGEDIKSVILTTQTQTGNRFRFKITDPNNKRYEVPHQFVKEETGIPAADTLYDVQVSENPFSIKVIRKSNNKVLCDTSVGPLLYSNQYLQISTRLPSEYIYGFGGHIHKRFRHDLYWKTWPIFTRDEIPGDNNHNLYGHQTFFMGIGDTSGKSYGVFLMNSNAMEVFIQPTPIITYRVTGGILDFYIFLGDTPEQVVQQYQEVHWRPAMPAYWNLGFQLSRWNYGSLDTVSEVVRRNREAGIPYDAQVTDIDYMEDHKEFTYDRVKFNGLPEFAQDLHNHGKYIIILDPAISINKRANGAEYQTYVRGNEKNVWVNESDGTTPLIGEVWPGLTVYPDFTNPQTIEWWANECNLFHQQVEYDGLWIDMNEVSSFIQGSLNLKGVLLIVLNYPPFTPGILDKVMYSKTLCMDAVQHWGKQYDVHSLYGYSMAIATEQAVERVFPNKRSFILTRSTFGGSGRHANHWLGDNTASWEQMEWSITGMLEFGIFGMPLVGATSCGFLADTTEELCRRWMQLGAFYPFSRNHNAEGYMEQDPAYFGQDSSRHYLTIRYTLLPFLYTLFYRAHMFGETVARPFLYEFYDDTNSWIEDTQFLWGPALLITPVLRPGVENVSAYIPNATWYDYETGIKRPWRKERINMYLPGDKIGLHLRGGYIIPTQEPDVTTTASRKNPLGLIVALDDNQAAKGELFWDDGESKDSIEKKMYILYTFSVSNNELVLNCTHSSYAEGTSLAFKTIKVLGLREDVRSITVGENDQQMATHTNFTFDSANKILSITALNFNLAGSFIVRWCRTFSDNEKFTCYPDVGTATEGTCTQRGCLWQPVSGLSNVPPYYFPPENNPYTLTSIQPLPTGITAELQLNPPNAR
T1 sequence (P23739 1014-1841 limits assumed): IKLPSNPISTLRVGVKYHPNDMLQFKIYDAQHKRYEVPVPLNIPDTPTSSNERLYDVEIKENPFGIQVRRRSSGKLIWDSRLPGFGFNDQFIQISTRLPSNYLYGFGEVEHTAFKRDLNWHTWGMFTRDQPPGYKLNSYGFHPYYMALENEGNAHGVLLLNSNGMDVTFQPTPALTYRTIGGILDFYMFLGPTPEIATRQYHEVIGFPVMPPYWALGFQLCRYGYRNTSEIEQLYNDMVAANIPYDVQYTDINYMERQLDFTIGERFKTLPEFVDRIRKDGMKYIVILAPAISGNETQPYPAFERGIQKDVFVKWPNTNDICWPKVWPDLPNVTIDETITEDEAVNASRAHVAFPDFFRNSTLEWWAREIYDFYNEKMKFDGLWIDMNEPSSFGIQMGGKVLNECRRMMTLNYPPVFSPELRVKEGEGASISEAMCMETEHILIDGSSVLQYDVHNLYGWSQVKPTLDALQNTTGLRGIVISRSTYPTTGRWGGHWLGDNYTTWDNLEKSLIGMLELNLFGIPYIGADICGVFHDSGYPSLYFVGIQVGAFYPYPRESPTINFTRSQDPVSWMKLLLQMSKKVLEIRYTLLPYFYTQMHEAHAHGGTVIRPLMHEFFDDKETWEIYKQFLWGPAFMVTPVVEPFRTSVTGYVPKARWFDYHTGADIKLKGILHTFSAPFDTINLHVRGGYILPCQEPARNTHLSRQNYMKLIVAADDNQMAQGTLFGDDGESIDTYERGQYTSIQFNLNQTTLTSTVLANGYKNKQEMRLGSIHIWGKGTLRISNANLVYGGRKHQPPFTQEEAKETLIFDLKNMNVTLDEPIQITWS
Sucrase-isomaltase, intestinal (Rattus norvegicus), sequence (P23739 1-1013 limits assumed): as the sequence (P23739 1-1013 limits assumed) above
Sucrase-isomaltase, intestinal (Rattus norvegicus), sequence (P23739 1014-1841 limits assumed): as the sequence (P23739 1014-1841 limits assumed) above

Turning to `O=S(=O)([O-])O[C@@H]([C@H](O)[C@H](O)[C@@H](O)CO)[C@H](O)C[S+]1C[C@@H](O)[C@H](O)[C@H]1CO` (stereo not given in full) [KOTALANOL], in experiment [1], the pIC50 was 5.14.

As for `O=S(=O)([O-])OC[C@H](O)C[S@+]1C[C@@H](O)[C@H](O)[C@H]1CO` [SALAPRINOL], the results for the negative-log IC50 (pIC50) in experiment [2] and in experiment [3] were 6.54 and 5.59, respectively.

In the case of `O=S(=O)([O-])O[C@H]([C@@H](O)[C@@H](O)[C@@H](O)CO)[C@H](O)C[S+]1C[C@@H](O)[C@H](O)[C@H]1CO` (stereo not given in full), the pIC50 in experiment [2] is 4.64; in experiment [3], 4.60.

Turning to `O=S(=O)([O-])O[C@H]([C@@H](O)[C@H](O)[C@@H](O)CO)[C@H](O)C[S+]1C[C@@H](O)[C@H](O)[C@H]1CO` (stereo not given in full), the negative logarithm of the IC50 (pIC50) was less than 3.63 in experiment [2] and 5.07 in experiment [3]. In addition, the figures for the inhibition in experiment [4] and in experiment [5] were 28% and 32%, respectively.

The molecule `OCC(CO)N[C@H]1C[C@](O)(CO)[C@@H](O)[C@H](O)[C@H]1O` [VOGLIBOSE] had a negative-log IC50 (pIC50) in experiment [2] of 5.92.

For the molecule `O=S(=O)([O-])O[C@H]([C@@H](O)[C@@H](O)[C@H](O)CO)[C@H](O)C[S+]1C[C@@H](O)[C@H](O)[C@H]1CO` (stereo not given in full), the pIC50 in experiment [2] was less than 3.63; in experiment [3], 4.80. The inhibition came to 8% in experiment [4] and 25% in experiment [5].

For `O=S(=O)([O-])O[C@H]([C@@H](O)[C@H](O)[C@H](O)CO)[C@H](O)C[S+]1C[C@@H](O)[C@H](O)[C@H]1CO` (stereo not given in full), the figures for the pIC50 in experiment [2] and in experiment [3] were less than 3.63 and 5.05, respectively. Besides, the results for the inhibition in experiment [4] and in experiment [5] were 34% and 45%, respectively.

In the case of `O=S(=O)([O-])O[C@@H](CO)[C@H](O)C[S@+]1C[C@@H](O)[C@H](O)[C@H]1CO` [SALACINOL], in experiment [1], the pIC50 is 5.28.

In the case of `O=S(=O)([O-])O[C@@H]([C@H](O)[C@@H](O)CO)[C@H](O)C[S@+]1C[C@@H](O)[C@H](O)[C@H]1CO` [PONKORANOL], the negative-log IC50 (pIC50) in experiment [2] was less than 4.00.

The term pIC50 denotes the IC50 on a negative log10 scale, so that one unit is a factor of ten. Higher therefore signals a low IC50. In general, inhibition refers to the relative decrease from the control value, in per cent. Read a low inhibition as little suppression.
